{"source": "ChEMBL document CHEMBL1157359", "about": "“Binding of ceftobiprole and comparators to the penicillin-binding proteins of Escherichia coli, Pseudomonas aeruginosa, Staphylococcus aureus, and Streptococcus pneumoniae” (Antimicrob Agents Chemother, 2007)", "key": {"[1]": {"test": "Inhibition of bocillin FL binding to penicillin-susceptible Streptococcus pneumoniae OC 8865 penicillin-binding protein 1a", "procedure,_shortened": "(§1)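 Whole S. pneumoniae cells were used rather than isolated membranes. Cells were competed with drug and then labeled with Bocillin FL, and PBP bands were visualized by fluorescence imaging. IC50 is the drug concentration that inhibits Bocillin FL binding to each PBP by 50% relative to a no-drug control.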"}, "[2]": {"test": "Inhibition of bocillin FL binding to penicillin-susceptible Streptococcus pneumoniae OC 8865 penicillin-binding protein 1b", "procedure,_shortened": "(§2)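 S. pneumoniae OC 8865 PBPs assayed in whole cells; drug competition followed by Bocillin FL labeling and imaging of labeled PBPs. IC50 is 50% inhibition of Bocillin FL binding compared with a no-drug control.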"}, "[3]": {"test": "Inhibition of bocillin FL binding to penicillin-resistant Streptococcus pneumoniae OC 8819 penicillin-binding protein 3", "procedure,_shortened": "as §1"}, "[4]": {"system": "Staphylococcus aureus", "test": "Antibacterial activity against methicillin-susceptible Staphylococcus aureus ATCC 29213 by CLSI method", "type": "functional"}, "[5]": {"test": "Inhibition of bocillin FL binding to penicillin-susceptible Streptococcus pneumoniae OC 8865 penicillin-binding protein 2b", "procedure,_shortened": "as §2"}, "[6]": {"test": "Inhibition of bocillin FL binding to penicillin-resistant Streptococcus pneumoniae OC 8819 penicillin-binding protein 1a", "procedure,_shortened": "as §1"}, "[7]": {"system": "Streptococcus pneumoniae", "test": "Antibacterial activity against penicillin-susceptible Streptococcus pneumoniae OC 8865 by CLSI method", "type": "functional"}, "[8]": {"test": "Inhibition of bocillin FL binding to penicillin-susceptible Streptococcus pneumoniae OC 8865 penicillin-binding protein 2a", "procedure,_shortened": "as §2"}, "[9]": {"test": "Inhibition of bocillin FL binding to penicillin-resistant Streptococcus pneumoniae OC 8819 penicillin-binding protein 2x", "procedure,_shortened": "as §1"}, "[10]": {"system": "Streptococcus pneumoniae", "test": "Antibacterial activity against penicillin-resistant Streptococcus pneumoniae OC 8819 by CLSI method", "type": "functional"}, "[11]": {"biological_target": "Penicillin-binding protein 3 (Pseudomonas aeruginosa, UniProt Q51504)", "sequence (Q51504 whole entry)": "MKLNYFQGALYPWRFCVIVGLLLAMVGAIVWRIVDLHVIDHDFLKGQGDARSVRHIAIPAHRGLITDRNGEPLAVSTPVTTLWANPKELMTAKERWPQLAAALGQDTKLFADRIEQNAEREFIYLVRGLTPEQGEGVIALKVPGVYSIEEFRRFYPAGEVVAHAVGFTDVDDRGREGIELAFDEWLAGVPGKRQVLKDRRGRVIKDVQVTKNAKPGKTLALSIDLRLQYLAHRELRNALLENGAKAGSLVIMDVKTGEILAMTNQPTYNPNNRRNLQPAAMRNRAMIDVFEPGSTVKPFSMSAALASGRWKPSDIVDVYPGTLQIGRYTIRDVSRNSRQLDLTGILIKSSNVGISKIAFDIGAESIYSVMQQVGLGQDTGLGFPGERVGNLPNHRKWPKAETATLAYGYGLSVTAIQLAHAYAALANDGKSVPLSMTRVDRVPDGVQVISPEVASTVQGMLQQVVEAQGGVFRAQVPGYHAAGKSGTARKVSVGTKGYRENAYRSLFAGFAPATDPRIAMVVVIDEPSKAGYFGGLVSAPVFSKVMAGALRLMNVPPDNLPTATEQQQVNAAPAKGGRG", "test": "Inhibition of bocillin FL binding to Pseudomonas aeruginosa PAO1 penicillin-binding protein 3", "procedure,_shortened": "(§3)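 Isolated P. aeruginosa PAO1 PBPs; drug added at 10 concentrations, 0.06 μg/ml to 32 μg/ml, before Bocillin FL labeling. Labeled PBPs imaged. IC50 is the drug level cutting Bocillin FL binding by 50% versus a no-drug sample.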"}, "[12]": {"biological_target": "T1, Penicillin-binding protein 1B (Pseudomonas aeruginosa, UniProt Q9X6W0)", "T1 sequence (Q9X6W0 whole entry)": "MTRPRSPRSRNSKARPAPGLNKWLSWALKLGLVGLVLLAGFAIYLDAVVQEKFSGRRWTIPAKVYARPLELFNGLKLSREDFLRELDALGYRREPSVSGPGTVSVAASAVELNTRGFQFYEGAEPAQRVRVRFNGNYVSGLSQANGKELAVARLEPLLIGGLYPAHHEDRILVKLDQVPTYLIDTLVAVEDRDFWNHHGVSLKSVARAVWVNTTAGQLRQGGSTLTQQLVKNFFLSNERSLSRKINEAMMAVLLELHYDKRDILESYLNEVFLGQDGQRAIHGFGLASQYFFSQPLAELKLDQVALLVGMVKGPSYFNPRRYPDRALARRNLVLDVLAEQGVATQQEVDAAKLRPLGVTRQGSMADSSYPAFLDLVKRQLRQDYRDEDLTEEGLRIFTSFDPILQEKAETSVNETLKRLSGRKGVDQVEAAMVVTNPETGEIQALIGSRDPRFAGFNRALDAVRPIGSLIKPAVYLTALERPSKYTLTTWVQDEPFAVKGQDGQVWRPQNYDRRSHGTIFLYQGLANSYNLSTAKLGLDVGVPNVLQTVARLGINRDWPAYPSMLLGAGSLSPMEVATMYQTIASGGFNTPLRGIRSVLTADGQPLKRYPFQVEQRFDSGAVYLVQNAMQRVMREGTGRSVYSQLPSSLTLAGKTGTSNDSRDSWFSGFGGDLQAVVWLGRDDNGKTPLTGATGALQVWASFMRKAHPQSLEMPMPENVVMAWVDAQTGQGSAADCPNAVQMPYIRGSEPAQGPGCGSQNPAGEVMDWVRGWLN", "test": "Inhibition of bocillin FL binding to Pseudomonas aeruginosa PAO1 penicillin-binding protein 1b", "procedure,_shortened": "as §3"}, "[13]": {"test": "Inhibition of bocillin FL binding to Pseudomonas aeruginosa PAO1 penicillin-binding protein 1a", "procedure,_shortened": "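P. aeruginosa PAO1 PBPs were isolated and competed with 10 drug concentrations from 0.06 μg/ml to 32 μg/ml before Bocillin FL labeling. Bands were detected by fluorescence imaging. IC50 was taken as 50% inhibition of Bocillin FL binding versus the no-drug sample.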"}, "[14]": {"biological_target": "T2, Penicillin-binding protein 2 (Pseudomonas aeruginosa, UniProt Q9X6V3)", "T2 sequence (Q9X6V3 whole entry)": "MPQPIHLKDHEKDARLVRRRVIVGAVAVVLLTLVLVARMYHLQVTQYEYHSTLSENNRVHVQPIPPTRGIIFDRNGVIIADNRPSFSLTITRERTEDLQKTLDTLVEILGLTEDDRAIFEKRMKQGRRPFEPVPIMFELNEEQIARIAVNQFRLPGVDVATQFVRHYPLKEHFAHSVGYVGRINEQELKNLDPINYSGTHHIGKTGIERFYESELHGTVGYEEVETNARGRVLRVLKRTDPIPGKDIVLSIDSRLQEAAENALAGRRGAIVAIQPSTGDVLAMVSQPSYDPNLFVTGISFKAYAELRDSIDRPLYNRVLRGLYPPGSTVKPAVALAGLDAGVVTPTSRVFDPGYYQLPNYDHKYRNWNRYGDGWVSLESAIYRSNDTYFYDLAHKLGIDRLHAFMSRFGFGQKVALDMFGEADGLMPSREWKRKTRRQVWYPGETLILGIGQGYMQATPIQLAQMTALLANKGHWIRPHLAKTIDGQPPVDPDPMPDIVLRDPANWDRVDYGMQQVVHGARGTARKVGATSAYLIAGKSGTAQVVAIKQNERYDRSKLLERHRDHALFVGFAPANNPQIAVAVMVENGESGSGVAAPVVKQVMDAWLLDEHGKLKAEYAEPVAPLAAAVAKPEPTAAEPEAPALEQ", "test": "Inhibition of bocillin FL binding to Pseudomonas aeruginosa PAO1 penicillin-binding protein 2", "procedure,_shortened": "as §3"}}, "note": "pIC50: −log10 of the molar value."}
{"smiles": "CO/N=C(\\C(=O)N[C@@H]1C(=O)N2C(C(=O)O)=C(CSc3nc(=O)c(O)nn3C)CS[C@H]12)c1csc(N)n1", "note": "(stereo in doubt) [CEFTRIAXONE]", "values": [{"measurement": "IC50", "setting": "[1]", "value": 0.01, "unit": "µg/mL"}, {"measurement": "IC50", "setting": "[2]", "value": 0.03, "unit": "µg/mL"}, {"measurement": "IC50", "setting": "[3]", "value": 0.01, "unit": "µg/mL"}, {"measurement": "MIC", "setting": "[4]", "value": 2, "unit": "µg/mL"}, {"measurement": "IC50", "setting": "[5]", "value": "> 1", "unit": "µg/mL"}, {"measurement": "IC50", "setting": "[6]", "value": 0.02, "unit": "µg/mL"}, {"measurement": "MIC", "setting": "[7]", "value": 0.03, "unit": "µg/mL"}, {"measurement": "IC50", "setting": "[8]", "value": 0.1, "unit": "µg/mL"}, {"measurement": "IC50", "setting": "[9]", "value": 8, "unit": "µg/mL"}, {"measurement": "MIC", "setting": "[10]", "value": 8, "unit": "µg/mL"}]}
{"smiles": "CC(C)(O/N=C(\\C(=O)N[C@@H]1C(=O)N2C(C(=O)[O-])=C(C[n+]3ccccc3)CS[C@H]12)c1csc(N)n1)C(=O)O", "note": "[CEFTAZIDIME]", "values": [{"measurement": "pIC50", "setting": "[11]", "value": 6.74}, {"measurement": "pIC50", "setting": "[12]", "value": 5.04}, {"measurement": "IC50", "setting": "[13]", "value": 0.2, "unit": "µg/mL"}, {"measurement": "pIC50", "setting": "[14]", "value": "< 4.23"}]}
{"smiles": "Nc1nc(/C(=N/O)C(=O)N[C@@H]2C(=O)N3C(C(=O)O)=C(/C=C4\\CCN([C@@H]5CCNC5)C4=O)CS[C@H]23)ns1", "note": "[CEFTOBIPROLE]", "values": [{"measurement": "IC50", "setting": "[1]", "value": 0.03, "unit": "µg/mL"}, {"measurement": "pIC50", "setting": "[11]", "value": 6.73}, {"measurement": "IC50", "setting": "[2]", "value": 0.05, "unit": "µg/mL"}, {"measurement": "IC50", "setting": "[3]", "value": 0.01, "unit": "µg/mL"}, {"measurement": "MIC", "setting": "[4]", "value": 0.25, "unit": "µg/mL"}, {"measurement": "IC50", "setting": "[5]", "value": 0.06, "unit": "µg/mL"}, {"measurement": "IC50", "setting": "[6]", "value": 0.1, "unit": "µg/mL"}, {"measurement": "pIC50", "setting": "[12]", "value": 6.03}, {"measurement": "MIC", "setting": "[7]", "value": 0.008, "unit": "µg/mL"}, {"measurement": "IC50", "setting": "[13]", "value": 0.1, "unit": "µg/mL"}, {"measurement": "IC50", "setting": "[8]", "value": 0.03, "unit": "µg/mL"}, {"measurement": "IC50", "setting": "[9]", "value": 1, "unit": "µg/mL"}, {"measurement": "pIC50", "setting": "[14]", "value": 5.25}, {"measurement": "MIC", "setting": "[10]", "value": 1, "unit": "µg/mL"}]}
